Laboratory results as given in ChEMBL document CHEMBL3232734, “Nitric oxide (NO) releasing poly ADP-ribose polymerase 1 (PARP-1) inhibitors targeted to glutathione S-transferase P1-overexpressing cancer cells” (J Med Chem, 2014).
pIC50: −log10 of the molar value. Values belong to the compound of their own block, whether it stands above or below them. The source made the active and inactive calls. The rule behind the calls is not given here.

How the values were obtained:
[1] = tested on: NCI-H1693; experiment: In vitro antiproliferative activity against human NCI-H1693 cells assessed as inhibition of cell proliferation after 72 hrs by MTT assay; assay type: functional, cell-based; settings: NCI-H1693, 72 h
[2] = molecular target: T1, Poly [ADP-ribose] polymerase 1 (Homo sapiens, UniProt P09874); experiment: Inhibition of PARP-1 (unknown origin) assessed as incorporation of biotinylated poly ADP-ribose onto histone proteins measured without activation by GSH by colorimetric analysis
T1 sequence (P09874 whole entry): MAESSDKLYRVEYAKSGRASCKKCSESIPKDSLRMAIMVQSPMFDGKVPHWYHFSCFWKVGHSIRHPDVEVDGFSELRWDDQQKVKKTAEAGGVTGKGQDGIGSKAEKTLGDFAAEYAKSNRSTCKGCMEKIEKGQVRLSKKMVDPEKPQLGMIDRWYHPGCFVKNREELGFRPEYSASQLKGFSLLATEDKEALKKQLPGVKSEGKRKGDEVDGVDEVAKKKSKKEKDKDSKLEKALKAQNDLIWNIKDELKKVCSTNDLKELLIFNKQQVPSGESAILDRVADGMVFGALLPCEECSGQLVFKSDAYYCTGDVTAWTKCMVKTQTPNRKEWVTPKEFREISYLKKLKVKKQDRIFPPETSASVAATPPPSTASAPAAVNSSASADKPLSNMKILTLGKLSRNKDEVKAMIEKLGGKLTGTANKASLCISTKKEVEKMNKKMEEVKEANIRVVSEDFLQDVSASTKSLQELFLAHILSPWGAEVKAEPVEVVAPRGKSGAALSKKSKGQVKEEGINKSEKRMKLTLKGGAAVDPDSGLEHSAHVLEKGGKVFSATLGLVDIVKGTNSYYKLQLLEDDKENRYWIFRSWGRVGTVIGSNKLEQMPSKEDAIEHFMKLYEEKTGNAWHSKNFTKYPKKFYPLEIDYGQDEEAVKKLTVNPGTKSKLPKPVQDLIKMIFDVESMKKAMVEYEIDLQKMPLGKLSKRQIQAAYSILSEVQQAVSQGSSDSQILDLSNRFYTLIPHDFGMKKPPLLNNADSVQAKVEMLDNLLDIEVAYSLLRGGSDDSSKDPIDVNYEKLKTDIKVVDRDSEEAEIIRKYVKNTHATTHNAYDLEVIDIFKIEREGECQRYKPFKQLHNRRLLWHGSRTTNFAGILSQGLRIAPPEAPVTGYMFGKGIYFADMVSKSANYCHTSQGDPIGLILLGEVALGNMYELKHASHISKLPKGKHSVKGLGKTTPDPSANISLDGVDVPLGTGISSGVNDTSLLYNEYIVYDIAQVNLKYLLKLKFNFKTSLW
Outline: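 Colorimetric PARP assay kit measuring biotinylated poly(ADP-ribose) incorporation onto histones, run per the manufacturer's protocol. Absorbance read at 450 nm. Inhibitor tested over 0.01 nM–1 μM, prodrug given without GSH activation. At least three experiments, each at least in triplicate.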

[3] = In vitro antiproliferative activity against human NCI-H1568 cells assessed as inhibition of cell proliferation after 72 hrs by MTT assay; assay type: functional, cell-based; settings: NCI-H1568, 72 h
[4] = tested on: NCI-H2030; experiment: In vitro antiproliferative activity against human NCI-H2030 cells assessed as inhibition of cell proliferation after 72 hrs by MTT assay; assay type: functional, cell-based; settings: NCI-H2030, 72 h
[5] = tested on: NCI-H1703; experiment: Increase in intracellular reactive oxygen/nitrogen species in human NCI-H1703 cells at 10 uM after 60 mins by DCF-DA dye based luminescence spectrometer analysis; assay type: functional, cell-based
Outline: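 Cells in six-well plates (6 × 10^5/well) loaded with 5 μM DCF-DA in HBSS, 30 min at 37 °C, 5% CO2, then rinsed. Fresh HBSS with compound (10 μM) or DMSO control added. After 60 min cells scraped into HBSS; DCF fluorescence read at ex 488 / em 530 nm. At least three experiments, each at least in triplicate.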

[6] = tested on: NCI-H1703; experiment: Induction of DNA strand break damage in human NCI-H1703 cells at 5 uM after 24 hrs by comet assay; assay type: functional, cell-based
[7] = Prodrug activation assessed as GSH reactivity in aqueous phosphate buffer at pH 7.4 by UV-Visible spectrophotometer analysis; assay type: physicochemical
Outline: (§1)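 UV–vis kinetics at 37 °C in 0.1 M phosphate buffer, pH 7.4, with 50 μM DTPA and 4 mM GSH, with or without 40 nM recombinant GSTP1 or GSTA1. Substrate (typically 10 μM) added after thermal equilibration. Ratios are k with enzyme over k with GSH alone.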

[8] = tested on: NCI-H1703; experiment: Induction of apoptosis in human NCI-H1703 cells assessed as cleaved caspase-7 level at 5 to 25 uM by immunoblot analysis; assay type: functional, cell-based; settings: 5 to […] uM
[9] = molecular target: Glutathione S-transferase P (Homo sapiens, UniProt P09211); experiment: Ratio of prodrug activation in presence of GSH and recombinant GSTP1 (unknown origin) to prodrug activation in presence of GSH by UV-Visible spectrophotometry
Glutathione S-transferase P, sequence (P09211 whole entry): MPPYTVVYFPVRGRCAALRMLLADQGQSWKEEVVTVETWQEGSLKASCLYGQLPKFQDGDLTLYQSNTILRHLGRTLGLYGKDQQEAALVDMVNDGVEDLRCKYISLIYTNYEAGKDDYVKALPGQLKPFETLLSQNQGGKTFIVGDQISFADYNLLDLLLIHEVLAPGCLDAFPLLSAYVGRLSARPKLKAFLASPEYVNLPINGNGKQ
Outline: as §1, with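 “equilibration. Absorbance followed at 302 nm; first-order rate from an exponential fit.” for “equilibration.”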

[10] = In vitro antiproliferative activity against human H460 cells assessed as inhibition of cell proliferation after 72 hrs by MTT assay; assay type: functional, cell-based; settings: NCI-H460, 72 h
[11] = tested on: A549; experiment: Anticancer activity against human A549 cells xenografted in NCr nu/nu athymic mouse assessed as reduction of tumor growth at 92 umol/kg, iv administered two times a week for 4 weeks; assay type: functional, organism-based
Outline: (§2)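 A549 cells (RPMI 1640 + 10% FBS, ≤4 passages) harvested at 70–80% confluence, 5 × 10^6 cells in PBS implanted s.c.; at ~3 mm × 3 mm tumors, mice randomized into groups of 12. Tail-vein injection at 92 μmol/kg in 20 μL DMSO, twice weekly for 4 weeks; saline or DMSO controls. Tumors caliper-measured twice weekly, volume = π/2 × L × W². Tumors resected at end, frozen, extracted for metabolite analysis by LC/MS.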

[12] = In vitro antiproliferative activity against human H441 cells assessed as inhibition of cell proliferation after 72 hrs by MTT assay; assay type: functional, cell-based; settings: NCI-H441, 72 h
[13] = In vitro antiproliferative activity against human NCI-H2023 cells assessed as inhibition of cell proliferation after 72 hrs by MTT assay; assay type: functional, cell-based; settings: NCI-H2023, 72 h
[14] = tested on: NCI-H2122; experiment: In vitro antiproliferative activity against human NCI-H2122 cells assessed as inhibition of cell proliferation after 72 hrs by MTT assay; assay type: functional, cell-based; settings: NCI-H2122, 72 h
[15] = tested on: NCI-H1703; experiment: Increase in intracellular nitric oxide release in human NCI-H1703 cells at 10 uM after 30 mins by DAF-FM dye based luminescence spectrometer analysis; assay type: functional, cell-based
[16] = tested on: NCI-H322M; experiment: In vitro antiproliferative activity against human NCI-H322M cells assessed as inhibition of cell proliferation after 72 hrs by MTT assay; assay type: functional, cell-based
[17] = tested on: NCI-H1792; experiment: In vitro antiproliferative activity against human NCI-H1792 cells assessed as inhibition of cell proliferation after 72 hrs by MTT assay; assay type: functional, cell-based; settings: NCI-H1792, 72 h
[18] = In vitro antiproliferative activity against human NCI-H1944 cells assessed as inhibition of cell proliferation after 72 hrs by MTT assay; assay type: functional, cell-based; settings: NCI-H1944, 72 h
[19] = tested on: A549; experiment: In vitro antiproliferative activity against human A549 cells assessed as inhibition of cell proliferation after 72 hrs by MTT assay; assay type: functional, cell-based; settings: A549, 72 h
[20] = tested on: Tumour; experiment: Drug uptake in tumor of NCr nu/nu athymic mouse xenografted with human A549 cells at 92 umol/kg, iv administered two times a week for 4 weeks; assay type: ADME, organism-based, Neoplasm; settings: in vivo, 672 h; outline: as §2
[21] = molecular target: T2, Glutathione S-transferase A1 (Homo sapiens, UniProt P08263); experiment: Ratio of prodrug activation in presence of GSH and recombinant GSTA1 (unknown origin) to prodrug activation in presence of GSH by UV-Visible spectrophotometry
T2 sequence (P08263 whole entry): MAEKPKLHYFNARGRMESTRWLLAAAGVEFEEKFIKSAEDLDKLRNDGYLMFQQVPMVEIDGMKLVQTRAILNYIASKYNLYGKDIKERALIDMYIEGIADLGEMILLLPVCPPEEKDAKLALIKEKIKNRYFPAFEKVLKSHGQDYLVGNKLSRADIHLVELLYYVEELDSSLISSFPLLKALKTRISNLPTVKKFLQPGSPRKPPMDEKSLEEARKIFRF
Outline: as §1, with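 “equilibration. Absorbance followed at 302 nm; first-order rate from an exponential fit.” for “equilibration.”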

[22] = tested on: NCI-H1703; experiment: In vitro antiproliferative activity against human NCI-H1703 cells assessed as inhibition of cell proliferation after 72 hrs by MTT assay; assay type: functional, cell-based; settings: NCI-H1703, 72 h
[23] = tested on: A549; experiment: Retention time of the compound in human A549 cells at 10 uM by LC/MS/MS analysis; assay type: ADME, cell-based; settings: a549, 10 µM
Outline: (§3)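 A549 cells plated in flasks overnight at 37 °C, then treated with 10 μM compound for varying times. Lysed by scraping in 10 mM HCl/acetonitrile, 5% sulfosalicylic acid added, centrifuged at 12000g for 15 min, filtered. Analyzed on a C18 column, 0.2 mL/min, H2O/acetonitrile/0.1% formic acid gradient, by Q-TOF LC/MS/MS in positive mode; extracted ion chromatograms at [M+H]+.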

[24] = In vitro antiproliferative activity against human H23 cells assessed as inhibition of cell proliferation after 72 hrs by MTT assay; assay type: functional, cell-based; settings: NCI-H23, 72 h
[25] = tested on: Mus musculus; experiment: Systemic toxicity in NCr nu/nu athymic mouse xenografted with human A549 cells assessed as body weight at 92 umol/kg, iv administered two times a week for 4 weeks (reference value: 25.0 +/-0.78 gms); assay type: organism-based; settings: in vivo, 672 h
[26] = tested on: Tumour; experiment: Drug metabolism in tumor of NCr nu/nu athymic mouse xenografted with human A549 cells assessed as metabolite formation at 92 umol/kg, iv administered two times a week for 4 weeks; assay type: ADME, organism-based, Neoplasm; settings: in vivo, 672 h; outline: as §2
[27] = tested on: A549; experiment: Retention time of the compound in human A549 cells treated with 2-(2,4-dinitrophenoxy)-1-(4-(2-fluoro-5-((4-oxo-3,4-dihydrophthalazin-1-yl)methyl)benzoyl)piperazin-1-yl)diazene oxide at 10 uM by LC/MS/MS analysis; assay type: ADME, cell-based; settings: a549, 10 µM; outline: as §3
[28] = molecular target: T1, Poly [ADP-ribose] polymerase 1; experiment: Inhibition of PARP-1 (unknown origin) assessed as incorporation of biotinylated poly ADP-ribose onto histone proteins by colorimetric analysis
[29] = tested on: NCI-H1355; experiment: In vitro antiproliferative activity against human NCI-H1355 cells assessed as inhibition of cell proliferation after 72 hrs by MTT assay; assay type: functional, cell-based; settings: NCI-H1355, 72 h

Compound: O=C(c1cc(Cc2n[nH]c(=O)c3ccccc23)ccc1F)N1CCN(/[N+]([O-])=N/Oc2ccc([N+](=O)[O-])cc2[N+](=O)[O-])CC1
pIC50 [1]: 5.27
pIC50 [2]: 7.24
pIC50 [3]: 5.52
pIC50 [4]: 5.04
Activity [5]: Active
Activity [6]: Active
t1/2 [7]: 11.6 min
Activity [8]: Active
Ratio [9]: 10.6
pIC50 [10]: 4.79
growth inhibition (GI) [11]: Active
pIC50 [12]: 5.35
pIC50 [13]: 4.82
pIC50 [14]: 5.12
Activity [15]: Active
pIC50 [16]: 5.10
pIC50 [17]: 4.90
pIC50 [18]: 4.98
pIC50 [19]: 4.87
Drug uptake [20]: Active
Ratio [21]: 20.4
pIC50 [22]: 5.37
Retention_time [23]: 18.2 min
pIC50 [24]: 5.08
Activity [25]: 27.7 g
Drug metabolism [26]: metabolite_detected

Compound: O=C(c1cc(Cc2n[nH]c(=O)c3ccccc23)ccc1F)N1CCN(C(=O)C2CC2)CC1 [OLAPARIB]
Activity [8]: inactive
Activity [25]: 25.6 g

Retention_time [27]: 11.9 min
pIC50 [28]: 8.16
Compound: O=C(c1cc(Cc2n[nH]c(=O)c3ccccc23)ccc1F)N1CCNCC1

Compound: CNc1ccc(C(=O)Oc2cc(O/N=[N+](\[O-])N(C)C)c([N+](=O)[O-])cc2[N+](=O)[O-])cc1
t1/2 [7]: 2 min
Ratio [9]: 5.4
Ratio [21]: 3.7

pIC50 [28]: 7.52
Compound: O=C(c1cccc(Cc2n[nH]c(=O)c3ccccc23)c1)N1CCNCC1

pIC50 [1]: 5.28
pIC50 [2]: 6.91
pIC50 [4]: 4.86
t1/2 [7]: 11.2 min
pIC50 [14]: 4.95
pIC50 [16]: 5.05
pIC50 [17]: 4.85
pIC50 [19]: 4.77
pIC50 [22]: 5.17
pIC50 [29]: 4.94
Compound: O=C(c1cccc(Cc2n[nH]c(=O)c3ccccc23)c1)N1CCN(/[N+]([O-])=N/Oc2ccc([N+](=O)[O-])cc2[N+](=O)[O-])CC1
pIC50 [3]: 5.19
Activity [5]: Active
pIC50 [10]: 4.86
pIC50 [12]: 5.09
pIC50 [13]: 4.71
Activity [15]: Active
pIC50 [18]: 4.85
pIC50 [24]: 5.12

Compound: N[C@@H](CCC(=O)N[C@@H](CSc1ccc([N+](=O)[O-])cc1[N+](=O)[O-])C(=O)NCC(=O)O)C(=O)O
Retention_time [27]: 13.8 min
